# Compound activity: PubChem BioAssay, The Scripps Research Institute Molecular Screening Center
# ARFGAP1 inhibitor – rat ARFGAP1 inhibition; Arfgap1-stimulated ARF1 GTP hydrolysis, GDP FP detection; inhibition, % at 16.5 µM; actives 0.26% (n = 360,000);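 active = inhibition above a per-plate limit, mean inhibition of low control wells plus 3 SD, cut at about 25% in these data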;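 also: 0% = DMSO wells with enzyme and 100% = wells lacking Arfgap1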
# Target sequence (Q62848 1-136 limits assumed): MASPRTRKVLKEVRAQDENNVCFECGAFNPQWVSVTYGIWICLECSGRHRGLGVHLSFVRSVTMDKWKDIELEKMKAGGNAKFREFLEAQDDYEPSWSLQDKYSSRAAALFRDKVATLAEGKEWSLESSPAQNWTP
#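 Material: truncated rat Arfgap1 GAP domain; Incubation: compound-enzyme preincubation 20 min, reaction 120 min, detection 60 min, 25 °C; Read-out: percent inhibition of Arfgap1-stimulated GTP hydrolysis; Technique: FP, GDP Alexa 633 tracer displaced from anti-GDP antibody, 620/688 nm; Controls: No-Arfgap1 wells (100%) versus DMSO full-reaction wells (0%); Replication: single well per compound.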
# ZTA counter – blocks Epstein-Barr virus ZTA, an EBNA-1 counter-screen; P03206; ZTA-DNA binding, fluorescence polarization; inhibition, % at 11 µM; actives 0.15% (n = 320,000); AID 2234; in the data active = inhibition above about 33%
# Target sequence (P03206 whole entry, looked up): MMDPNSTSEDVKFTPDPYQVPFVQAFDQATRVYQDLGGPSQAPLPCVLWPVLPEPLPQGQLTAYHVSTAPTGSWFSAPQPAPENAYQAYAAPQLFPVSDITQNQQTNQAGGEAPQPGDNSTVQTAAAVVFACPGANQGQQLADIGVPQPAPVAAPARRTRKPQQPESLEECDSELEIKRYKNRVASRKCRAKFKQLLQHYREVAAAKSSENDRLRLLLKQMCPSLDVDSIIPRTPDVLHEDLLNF
# EBNA-1 inh – blocks EBNA-1 binding to DNA. inhibition, % at 14.8 µM. EBNA-1 DNA binding, fluorescence polarization. actives 0.34% (n = 300,000); in the data active = inhibition above about 28%
# ASAP1 inh – blocks human ASAP1-stimulated Arf1 GTP hydrolysis. actives 0.19% (n = 360,000). inhibition, % at 16.5 µM. GDP FP detection; in the data active = inhibition above about 25%;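 also: 0% = vehicle with enzyme and substrate and 100% = no enzyme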
# ARFGAP1 confirm – rat ARFGAP1 inhibition, confirmed; ARFGAP1-stimulated ARF1 GTP hydrolysis, GDP tracer FP; inhibition, % at 16.5 µM; AID 651608; shares compounds with ARFGAP1 inhibitor; actives 30% (n = 890);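 active = average inhibition over triplicates above the hit cutoff set in the earlier primary screen, cut at about 25% in these data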;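 also: 0% = Arfgap1 plus ARF1-GTP with DMSO and 100% = wells lacking Arfgap1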
# * hit, by the source's call; . = no result shown. The list is not random: actives were taken first. Their share in the collection is about 0.75%.
SMILES,ARFGAP1 inhibitor,ZTA counter,EBNA-1 inh,ASAP1 inh,ARFGAP1 confirm
COc1ccc(NC(=O)c2cc(-c3cc(Cl)ccc3OC)n[nH]2)cc1OC,28*,.,.,11,22
COc1ccc(C2CC(=O)C(c3ccc(F)cc3)=CN2Cc2ccccc2)cc1 (configuration not stated),-9,.,.,-4,.
CS(=O)(=O)N(CC(=O)N1CCN(c2ccccc2F)CC1)c1ccc2c(c1)OCCO2,34*,-10,-9,-6,-4
Cc1nc2ccc(C(=O)N3c4ccccc4N=C(c4ccc(C(F)(F)F)cc4)C3C(=O)NC(C)(C)C)cc2[nH]1 (configuration not stated),26*,.,.,9,-1
COc1cc(OC)cc(-c2sc3ccc(OC)cc3c2-c2ccc(O)cc2)c1,26*,.,.,13,12
COc1ccc(/C=C2\Oc3cc(OCC(=O)N4CCC[C@H]4C(=O)O)ccc3C2=O)c(OC)c1OC,26*,-11,-3,5,17
Cc1ccc[n+](C(C)C(=O)c2ccc(Cl)cc2)c1 (configuration not stated),45*,4,-8,6,-2
COC(=O)C1=C(C)N(Cc2ccccc2C(F)(F)F)C(=NCc2ccccc2C(F)(F)F)NC1c1ccc(F)cc1 (configuration not stated),14,.,.,-11,.
O=C(Nc1ccccc1C(=O)NCC1CC1)c1cccs1,13,.,.,13,.
COC(=O)C1=C(C)N(Cc2cccc(C(F)(F)F)c2)C(=NCc2ccc(C(F)(F)F)cc2)NC1c1ccc(C(F)(F)F)cc1 (configuration not stated),32*,.,.,19,16
C[C@H](CO)N1C[C@H](C)[C@@H](CN(C)C(=O)Nc2ccccc2)OCc2cn(nn2)CCCC1=O,-7,.,.,-10,.
CS(=O)(=O)Nc1cccc(C2=NN(S(=O)(=O)c3ccccc3)C(c3ccco3)C2)c1 (configuration not stated),32*,7,13,-7,-6
O=C(COc1ccc(Cl)cc1Cl)NCCSc1ccc(Cl)cc1,29*,-7,13,4,-2
CCCCn1c(N)c(N(CCOC)C(=O)c2c(C)noc2C)c(=O)[nH]c1=O,25*,6,-1,7,-1
CCn1c(NC(=O)c2cccc(Cn3cc(Cl)cn3)c2)nc2ccccc21,7,-5,7,-1,.
CC(=O)NCCNc1nc2cc(-c3cccc(C(F)(F)F)c3)sc2c(=O)n1C,4,.,.,-3,.
C[C@H](O)[C@@H]1C(=O)N2CCc3c([nH]c4c(-c5ccccc5)cccc34)[C@@H]2C[C@@H]1N(C)C(=O)c1ccccc1F,-3,.,.,6,.
CCCOc1ccc(OCCNC2CCCC2)cc1,26*,-2,13,-5,3
NS(=O)(=O)c1ccc(CNC(=S)NC2CCCC2)cc1,29*,13,0,7,5
C[C@]12Cc3ccccc3C1CC1=N[C@@H](C3CCCCC3)O[C@@]13C[C@@H]2C(=O)N3C1CCN(Cc2ccccc2)CC1 (some centres not stated),1,.,.,3,.
O=C(Nc1cccc(-c2csc(Nc3cccc(C(F)(F)F)c3)n2)c1)c1ccccc1,25*,19,5,8,18
O=C(Nc1cccc2ccccc12)NC1CCS(=O)(=O)C1 (configuration not stated),2,3,2,2,.
O=C(Nc1ccccc1N1CCCC1)c1ccc(Cl)cc1Cl,30*,24,0,-18,-4
CN(C)S(=O)(=O)c1cccc(NC(=S)Nc2cc(Cl)cc(Cl)c2)c1,6,15,12,0,.
CCOc1ccc(NC(=O)Cn2cncc2-c2ccc([N+](=O)[O-])cc2)cc1,11,5,-4,21,.
SMILES,ARFGAP1 inhibitor,ZTA counter,EBNA-1 inh,ASAP1 inh,ARFGAP1 confirm
CC(=O)c1cccc(NC(=O)c2cccc3c(-c4cnn(C)c4)coc23)c1,28*,.,.,7,25*
COc1ccc(OC)c(/C=C2\Oc3cc(OCC(=O)N4CCC(C(=O)O)CC4)ccc3C2=O)c1,42*,7,-2,16,48*
COc1ccc(NC(=O)c2cccc3c(-c4cnn(C)c4)coc23)cc1,30*,.,.,19,30*
O=C(Nc1ccccc1N1CCCCC1)c1ccc(-c2ccc(Cl)cc2)o1,27*,23,-13,7,-9
COc1cc(C(=O)OC(C)CN2C(C)CCCC2C)cc(OC)c1OC (configuration not stated),32*,3,5,2,-6
O=C(Nc1ccc(N2CCN(c3ncccc3C(F)(F)F)CC2)nc1)c1cccs1,-4,-8,1,13,.
CN1CCN(c2ccc(Cl)cc2NC(=O)/C=C/c2ccc(F)cc2)CC1,25*,-9,-9,17,9
COC(=O)c1cc2c(c3c4cc(F)ccc4n(S(=O)(=O)c4ccc(OC)cc4)c13)C(=O)N(C)C2,3,.,.,-8,.
O=C(NC(c1ccc(F)cc1)c1ccc2ccccc2n1)C1CCN(Cc2cccc(C(F)(F)F)c2)CC1 (configuration not stated),28*,.,.,-5,14
CCOC(=O)C1=CCN(S(=O)(=O)c2cccc(Cl)c2)C1c1ccc(Cl)c(Cl)c1 (configuration not stated),-7,.,.,-6,.
O=C(COC(=O)c1ccc(O)cc1)Nc1cc(S(=O)(=O)N2CCCCCC2)ccc1Cl,26*,.,.,-3,1
Cc1ccc(NC(=O)c2ccc(NS(=O)(=O)c3cccc4cccnc34)cc2)cc1,.,-1,-6,.,.
O=C1NC(=O)/C(=C\c2ccc(OCc3cccc([N+](=O)[O-])c3)cc2)N1,49*,1,7,22,86*
O=C1C(SCCO)=C(SCCO)C(=O)c2ccccc21,-5,-9,-5,19,.
Cc1ccc(C)c(Oc2cc(NC(=O)CCCn3nc(C)c([N+](=O)[O-])c3C)cc([N+](=O)[O-])c2)c1,26*,4,-1,6,1
CC(C)N1CCN(Cc2ccc(-c3ccccc3Cl)o2)CC1CCO (configuration not stated),29*,8,2,-11,8
CC(C)Cn1c(N)c(S(=O)(=O)c2cccs2)c2nc3ccccc3nc21,27*,.,.,-10,-3
COC(=O)c1cc2c(c3c4ccccc4n(S(=O)(=O)c4ccc(C)cc4)c13)C(=O)N(C)C2,2,.,.,6,.
CN1C(=O)[C@@]2(O[C@H]3C=CC=CN3C3=C2C(=O)CCC3)c2cc([N+](=O)[O-])ccc21,-3,.,.,-5,.
CC(C)c1ccc(Oc2cccc3c2S(=O)(=O)N([C@H](C)c2ccccc2)C[C@@H](COCc2ccccc2)O3)cc1,-3,.,.,-2,.
Nc1cc(Cl)nnc1Cl,25*,.,.,-2,3
Cc1ccc(N(C)c2nc(N)nc(N)c2N=O)cc1,-1,.,.,-13,.
C[C@H](CCC(=O)O)[C@H]1CC[C@H]2[C@@H]3CC[C@@H]4C[C@H](O)CC[C@]4(C)[C@H]3C[C@H](O)[C@]12C,4,8,10,16,.
